For twelve molecules, Activity, inhibition and IC50 results are on record in ChEMBL document CHEMBL3352645, “Bioactive 6S-styryllactone constituents of Polyalthia parviflora” (J Nat Prod, 2014).

Holding throughout (assay type): functional, cell-based
One assay concerns HepG2. Put plainly: Cytotoxicity against human HepG2 cells after 72 hrs by MTT assay. The note with it: for IC50: HepG2, 72 h. The method in brief:
(§1)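 Hep G2 and MDA-MB-231 plated at 1 × 10^4 cells per well in triplicate with various compound concentrations. At 72 h medium removed, MTT (0.5 mg/mL) added for 1 h at 37 °C, crystals solubilized in DMSO, absorbance at 550 nm. Doxorubicin control; IC50 as mean of triplicates.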

Assay [1] concerns Neutrophil. Put plainly: (§2) Antiinflammatory activity in human neutrophils assessed as inhibition of fMLP/CB-induced superoxide anion generation after 5 mins by spectrophotometry. The method in brief:
(§3)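 Cells with 0.5 mg/mL ferricytochrome c and 1 mM Ca2+ equilibrated 37 °C for 2 min, compound added 5 min, then cytochalasin B (1 μg/mL) 3 min before FMLP (100 nM) activation for 10 min. SOD-inhibitable ferricytochrome c reduction monitored continuously at 550 nm under stirring; IC50 from 50% inhibition; n = 3.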

The test system of another assay is MDA-MB-231. Put plainly: Cytotoxicity against human MDA-MB-231 cells after 72 hrs by MTT assay. The note with it: for IC50: MDA-MB-231, 72 h. The method in brief: as §1
(Tetrazolium dyes change colour on reduction, which living cells bring about.)

Assay [2] relates to Neutrophil. Put plainly: (§4) Antiinflammatory activity in human neutrophils assessed as inhibition of fMLP/CB-induced elastase release after 5 mins by spectrophotometry. The method in brief: (§5)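 Neutrophils equilibrated with MeOSuc-Ala-Ala-Pro-Val-p-nitroanilide (100 μM) at 37 °C for 2 min, then exposed to compound 5 min. Activated with CB (0.5 μg/mL) plus FMLP (100 nM). Elastase release (azurophilic degranulation) followed as absorbance change at 405 nm; IC50 = concentration giving 50% inhibition; n = 3.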

Another assay has as its system A549. Put plainly: Cytotoxicity against human A549 cells after 72 hrs by MTT assay. The note with it: for IC50: A549, 72 h. The method in brief:
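A549 seeded at 5 × 10^3 cells per well in triplicate, exposed to various compound concentrations. After 72 h medium replaced by MTT (0.5 mg/mL), 1 h at 37 °C; formazan dissolved in DMSO, absorbance read at 550 nm. Doxorubicin control; IC50 as mean of triplicates.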

Assay [3] can be described thus: as §2. Particulars: Neutrophil. The procedure, abridged: as §3
The nature of assay [4]: as §4. Particulars: Neutrophil. The procedure, abridged: as §5

Activity calls are given as the source filed them. The rule behind the calls is not given here. Bounds are passed on as bounds.

As for `O=C1C[C@H]2C[C@H](O1)[C@H](O)[C@@H](c1ccccc1)O2`, the outcome in the assay with HepG2, with MDA-MB-231 and with A549 was inactive. Besides, the inhibition result in the assay with Neutrophil [1] and in the assay on Neutrophil [2] was “inactive” in each case.
As for `O=C1C=CC[C@@H](/C=C/c2ccccc2)O1`, the IC50 is above 10 µM in the assay on HepG2; 8.3 µM in assay [3]; above 10 µM in the assay on MDA-MB-231; 15.4 µM in assay [4]; above 10 µM in the assay on A549.
Regarding `O=C1C=CC[C@@H]([C@@H](O)[C@@H](O)c2ccccc2)O1`, the IC50 in the assay on HepG2, in the assay on MDA-MB-231 and in the assay on A549 was above 10 µM throughout. For the same molecule, the inhibition result in the assay with Neutrophil [1] and with Neutrophil [2] was “inactive” each time.
`O=C1C=CC[C@@H]([C@H](O)[C@@H](O)c2ccccc2)O1`: in the assay with HepG2, the half-inhibitory concentration (IC50) is above 10 µM. The inhibition entry in the assay on Neutrophil [1] and in the assay with Neutrophil [2] was “inactive” throughout.
With `COc1cccc2c1C(=O)c1c(O)c3c(c(O)c1C2=O)C[C@@](O)(C(=O)CO)C[C@@H]3O[C@H]1C[C@H](N)[C@H](O)[C@H](C)O1` [DOXORUBICIN], the 50% inhibitory concentration (IC50) was determined as 0.88 µM in the assay on MDA-MB-231 and 0.87 µM with A549.
Regarding `O=C1C=CC(O)[C@H](/C=C/c2ccccc2)O1` (stereo partly specified), the IC50 with HepG2 is above 10 µM; in assay [3], 8.1 µM; in the assay with MDA-MB-231, above 10 µM; in assay [4], 14.6 µM; in the assay with A549, 7.9 µM.
Turning to `O=C1C=CC[C@@H]([C@H](O)[C@H](Cl)c2ccccc2)O1`, the IC50 was above 10 µM in the assay on HepG2, 30 µM in assay [3], above 10 µM with MDA-MB-231 and above 10 µM in the assay with A549.
`CNC(=O)c1cc(Oc2ccc(NC(=O)Nc3ccc(Cl)c(C(F)(F)F)c3)cc2)ccn1` [SORAFENIB]: the values for the IC50 in assay [3] and in assay [4] were 6.3 µM and 1.9 µM, respectively.
As to `O=C1C=CC[C@@H]([C@@H]2O[C@H]2c2ccccc2)O1`, the IC50 with HepG2 was above 10 µM; in assay [3], 21.2 µM; in the assay with MDA-MB-231, above 10 µM; in assay [4] it was 19.8 µM; in the assay with A549, above 10 µM.
On to `O=c1cccc(/C=C/c2ccccc2)o1`, for which the IC50 with HepG2 was above 10 µM; in assay [3], 11.6 µM; in the assay with MDA-MB-231 it was above 10 µM; in assay [4], 6.8 µM; in the assay with A549, above 10 µM.
`CO[C@@H](c1ccccc1)[C@H](O)[C@@H]1CC=CC(=O)O1`: the IC50 in the assay with HepG2, in the assay on MDA-MB-231 and with A549 was above 10 µM each time. Also, the inhibition result with Neutrophil [1] and with Neutrophil [2] was “inactive” in each case.
Regarding `CO[C@H](c1ccccc1)[C@@H](O)[C@@H]1CC=CC(=O)O1`, the IC50 in the assay with HepG2, in the assay with MDA-MB-231 and in the assay with A549 was above 10 µM each time. Further, the inhibition entry with Neutrophil [1] and in the assay with Neutrophil [2] was “inactive” each time.

The term IC50 denotes the concentration needed to halve the response being measured.
